Consider 24 compounds from ChEMBL document CHEMBL3739289, “Discovery, synthesis and structure-activity analysis of symmetrical 2,7-disubstituted fluorenones as urea transporter inhibitors” (Medchemcomm, 2015).

Molecules are shown by their SMILES. The source made the active and inactive calls. The calls are words filed in the database; no cut-off is given here.

The target of one data set is T1, Urea transporter 2 (Rattus norvegicus, UniProt Q62668).
T1 sequence (Q62668 whole entry): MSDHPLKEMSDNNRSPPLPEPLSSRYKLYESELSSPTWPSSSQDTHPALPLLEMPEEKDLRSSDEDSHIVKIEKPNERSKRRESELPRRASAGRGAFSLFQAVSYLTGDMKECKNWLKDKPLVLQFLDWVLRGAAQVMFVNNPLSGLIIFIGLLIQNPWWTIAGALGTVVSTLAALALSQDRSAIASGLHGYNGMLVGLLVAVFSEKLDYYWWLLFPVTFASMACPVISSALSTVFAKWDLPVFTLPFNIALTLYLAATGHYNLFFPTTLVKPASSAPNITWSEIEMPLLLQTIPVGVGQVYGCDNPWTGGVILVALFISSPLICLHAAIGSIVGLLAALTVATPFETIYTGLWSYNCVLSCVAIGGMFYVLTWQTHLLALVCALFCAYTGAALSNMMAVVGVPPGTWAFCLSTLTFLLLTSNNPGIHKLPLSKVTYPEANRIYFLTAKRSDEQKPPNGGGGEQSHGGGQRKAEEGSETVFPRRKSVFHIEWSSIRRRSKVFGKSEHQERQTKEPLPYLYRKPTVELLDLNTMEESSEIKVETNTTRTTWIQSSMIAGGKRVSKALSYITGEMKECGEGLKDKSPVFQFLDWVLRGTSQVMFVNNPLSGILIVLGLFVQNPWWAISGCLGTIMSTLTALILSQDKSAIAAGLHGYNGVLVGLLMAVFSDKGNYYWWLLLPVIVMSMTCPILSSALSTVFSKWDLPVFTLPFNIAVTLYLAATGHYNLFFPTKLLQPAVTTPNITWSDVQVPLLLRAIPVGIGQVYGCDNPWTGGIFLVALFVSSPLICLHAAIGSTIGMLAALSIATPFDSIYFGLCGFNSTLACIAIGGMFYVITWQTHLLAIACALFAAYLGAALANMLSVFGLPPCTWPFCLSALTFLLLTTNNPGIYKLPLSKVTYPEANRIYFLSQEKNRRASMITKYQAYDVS
The data set is described as follows: Inhibition of rat UT-A1 expressed in MDCK-UT-A1-AQP1-YFP cells after 15 mins by fluorescence assay. The class given is cell-based.

Data set [1] is described as follows: Metabolic stability in rat liver microsomes assessed as compound remaining after 15 mins by RP-HPLC analysis in presence of NADPH. It is filed as ADME. To be noted: read-out: Stability. Put shortly:
(§1)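 Compounds incubated with rat liver microsomes plus NADPH for up to 60 min. Parent loss and metabolite appearance followed by LC/MS.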
Background: Microsomes from liver hold many membrane-bound enzymes, among them those of drug oxidation.

A short description of data set [2]: Drug metabolism in rat liver microsomes assessed as cytochrome P450 monooxygenase-mediated oxidation by LC/MS analysis. The class given is ADME. Put shortly:
as §1

A further data set has as its target T2, Urea transporter 1 (Rattus norvegicus, UniProt P97689).
T2 sequence (P97689 whole entry): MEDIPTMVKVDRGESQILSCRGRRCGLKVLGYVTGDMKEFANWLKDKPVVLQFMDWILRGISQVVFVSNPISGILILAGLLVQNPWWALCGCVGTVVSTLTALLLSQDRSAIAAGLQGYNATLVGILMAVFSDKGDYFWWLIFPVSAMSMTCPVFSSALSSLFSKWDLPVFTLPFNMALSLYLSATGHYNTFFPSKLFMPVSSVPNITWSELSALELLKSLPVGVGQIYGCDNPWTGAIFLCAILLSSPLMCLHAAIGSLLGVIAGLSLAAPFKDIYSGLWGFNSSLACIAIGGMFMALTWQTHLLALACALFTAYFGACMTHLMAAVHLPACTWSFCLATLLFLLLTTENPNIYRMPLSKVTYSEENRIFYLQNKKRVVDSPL
The data set is described as follows: Inhibition of UT-B in rat whole blood after 15 mins by RBC lysis assay. The class given is tissue-based. An outline of the steps:
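Whole rat blood diluted to ~1.5% hematocrit in PBS with 1.25 M acetamide. Erythrocytes exposed to compound for 15 min, then rapidly mixed with PBS. Lysis read as absorbance at 710 nm; % inhibition calculated relative to negative and positive controls.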

Data set [3] has as its target T3, Urea transporter 2 (Rattus norvegicus) (UniProt Q62668).
T3 sequence (whole entry): T1 sequence (Q62668 whole entry)
The data set is described as follows: Non competitive inhibition of rat UT-A1 expressed in MDCK-UT-A1-AQP1-YFP cells at IC50 after 15 mins by fluorescence assay in presence of urea. It is filed as cell-based.

Data set [4] addresses T3, Urea transporter 2 (Rattus norvegicus). The data set is described as follows: Reversible inhibition of rat UT-A1 expressed in MDCK-UT-A1-AQP1-YFP cells at IC50 measured 15 mins post compound washout by fluorescence assay. The class given is cell-based.
In a further data set the test system is Liver microsome. The data set is described as follows: Drug metabolism in rat liver microsomes assessed as [M+ H-16] formation by LC/MS analysis. To be noted: TDE = time-dependent effect. The class given is ADME. An outline of the steps:
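Rat liver microsomes incubated with compound in presence of NADPH; disappearance of parent and appearance of metabolite followed by LC/MS over 60 min.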

Data set [5] concerns the target T3, Urea transporter 2 (Rattus norvegicus). The data set is described as follows: Inhibition of rat UT-A1 expressed in MDCK-UT-A1-AQP1-YFP cells after 40 secs by fluorescence assay. It is filed as cell-based.
Data set [6] can be described thus: Drug level in 1M NaOH treated with compound-18 assessed as compound formation. It is filed as physicochemical.

For the compound `CC(=O)Nc1ccc2c(c1)S(=O)(=O)c1cc(NC(C)=O)ccc1-2`, the IC50 (commonly the concentration that gives 50% inhibition) against Urea transporter 2 was 15 µM; at Urea transporter 1, 2 µM. Further, the remaining at 0.25 h in [1] is above 80%. Moreover, in data set [2], the Drug metabolism result is given as “metabolite_notdetected”.

Consider `[N-]=[N+]=NCC(=O)Nc1ccc2c(c1)C(=O)c1cc(NC(=O)CN=[N+]=[N-])ccc1-2`, for which the IC50 against Urea transporter 2 was 20 µM; at Urea transporter 1, 30 µM.

As for `O=C(O)/C=C\C(=O)Nc1ccc2c(c1)C(=O)c1cc(NC(=O)/C=C\C(=O)O)ccc1-2`, the half-maximal inhibitory concentration (IC50) at Urea transporter 2 is 30 µM; against Urea transporter 1, above 50 µM.

Take `CCCC(=O)Nc1ccc2c(c1)C(=O)c1cc(NC(=O)CCC)ccc1-2`: the IC50 against Urea transporter 2 and against Urea transporter 1 was above 50 µM each time.

As for `O=C1c2cc([N+](=O)[O-])ccc2-c2ccc([N+](=O)[O-])cc21`, the IC50 on Urea transporter 2 and against Urea transporter 1 was above 50 µM in each case.

`CC(=O)Nc1cccc(C(=O)c2cccc(NC(C)=O)c2)c1`: the IC50 is 18 µM at Urea transporter 2 and 20 µM against Urea transporter 1. The remaining at 0.25 h in data set [1] was above 80%. In data set [2], the Drug metabolism result is “metabolite_notdetected”.

With `CC(=O)Nc1ccc2c(c1)C(=O)c1cc(NC(C)=O)ccc1-2`, the 50% inhibitory concentration (IC50) amounted to 1 µM against Urea transporter 2 and 1.5 µM against Urea transporter 1. For the same compound, the inhibition entry in data set [3], in data set [4] and in [5] was “Active” throughout. Moreover, in data set [1], the remaining at 0.25 h came to 60%. Also, the Drug metabolism entry is recorded as “metabolite_notdetected” in [2] and “tde” with Liver microsome.

Take `O=C(CBr)Nc1ccc2c(c1)C(=O)c1cc(NC(=O)CBr)ccc1-2`: the IC50 against Urea transporter 2 came out at 30 µM; on Urea transporter 1, 10 µM.

Take `CC(=O)Nc1ccc2c(c1)C(=NO)c1cc(NC(C)=O)ccc1-2`: the IC50 against Urea transporter 2 is 12 µM; at Urea transporter 1, 25 µM. Further, the remaining at 0.25 h in data set [1] was above 80%. For the same compound, the Drug metabolism result in data set [2] is listed as “metabolite_notdetected”.

Turning to `COCCOCC(=O)Nc1ccc2c(c1)C(=O)c1cc(NC(=O)COCCOC)ccc1-2`, the IC50 against Urea transporter 2 is above 50 µM; against Urea transporter 1 it was 50 µM.

Turning to `CCC(=O)Nc1ccc2c(c1)C(=O)c1cc(NC(=O)CC)ccc1-2`, the concentration for half-maximal inhibition (IC50) against Urea transporter 2 was 15 µM; against Urea transporter 1, 5 µM.

As to `CC(=O)Nc1ccc2c(c1)C(O)c1cc(NC(C)=O)ccc1-2`, the IC50 against Urea transporter 2 was above 50 µM; against Urea transporter 1, 20 µM.

Take `O=C1c2cc(NC(=O)C(F)(F)F)ccc2-c2ccc(NC(=O)C(F)(F)F)cc21`: the IC50 at Urea transporter 2 turned out to be 10 µM; at Urea transporter 1 it was 7.5 µM.

Consider `CS(=O)(=O)Nc1ccc2c(c1)C(=O)c1cc(NS(C)(=O)=O)ccc1-2`, for which the half-inhibitory concentration (IC50) against Urea transporter 2 came out at 1.5 µM; against Urea transporter 1, 2.5 µM.

Consider `O=C1c2cc(N3CCCS3(=O)=O)ccc2-c2ccc(N3CCCS3(=O)=O)cc21`, for which the IC50 against Urea transporter 2 and on Urea transporter 1 was above 50 µM each time.

With `Nc1cccc(C(=O)c2cccc(N)c2)c1`, the concentration for half-maximal inhibition (IC50) against Urea transporter 2 and against Urea transporter 1 was above 50 µM each time.

Consider `NC(=O)Nc1ccc2c(c1)C(=O)c1cc(NC(N)=O)ccc1-2`, for which the half-inhibitory concentration (IC50) against Urea transporter 2 is 2 µM; at Urea transporter 1, 1.2 µM.

Turning to `O=C(CO)Nc1ccc2c(c1)C(=O)c1cc(NC(=O)CO)ccc1-2`, the IC50 on Urea transporter 2 stood at 20 µM; at Urea transporter 1 it was 25 µM.

In the case of `CS(=O)(=O)Nc1cccc(C(=O)c2cccc(NS(C)(=O)=O)c2)c1`, the IC50 at Urea transporter 2 is above 50 µM; against Urea transporter 1 it was 30 µM.

On to `CC(=O)/N=C1\C=CC2=c3ccc(NC(C)=O)cc3=CC2=C1`, for which the Drug metabolism result in [6] was “metabolite_detected”.

Regarding `O=C(COCc1ccccc1)Nc1cccc(C(=O)c2cccc(NC(=O)COCc3ccccc3)c2)c1`, the 50% inhibitory concentration (IC50) at Urea transporter 2 and against Urea transporter 1 was above 50 µM in each case.

Consider `O=C(COCc1ccccc1)Nc1ccc2c(c1)C(=O)c1cc(NC(=O)COCc3ccccc3)ccc1-2`, for which the IC50 on Urea transporter 2 and against Urea transporter 1 was above 50 µM in each case.

For `Nc1ccc2c(c1)C(=O)c1cc(N)ccc1-2`, the concentration for half-maximal inhibition (IC50) at Urea transporter 2 and against Urea transporter 1 was above 50 µM in each case.

On to `CC(C)C(=O)Nc1ccc2c(c1)C(=O)c1cc(NC(=O)C(C)C)ccc1-2`, for which the IC50 against Urea transporter 2 was 18 µM; on Urea transporter 1, 50 µM.
